Activity calls are given as the source filed them. No cut-off for these calls is given here.
What was measured:
[1] = Cytotoxicity against human GEC1 cells assessed as decrease in cell viability after 48 hrs by MTT assay; assay type: cell-based; conditions: GEC1, 48 h
How it was run: (§1)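 Normal cells: HUVECs in RPMI1640 with 10% FBS plus 0.1% heparin, GEC-1 in RPMI1640 with 10% FBS. Seeded 8 h, then treated with serial dilutions for 48 h; 0.5% MTT for 4 h, supernatant removed, DMSO added, absorbance read at 570 nm.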

Histone deacetylase 2 = Histone deacetylase 2 (Homo sapiens, UniProt Q92769)
HUVEC = assay: Cytotoxicity against human HUVEC cells assessed as decrease in cell viability after 48 hrs by MTT assay; assay type: cell-based; how it was run: as §1
[2] = Stability of the compound in rabbit plasma assessed as decrease in compound degradation incubated up to 12 hrs by HPLC analysis; assay type: ADME, cell-free, Oryctolagus cuniculus
[3] = target: T1, Protein deacetylase HDAC6 (Homo sapiens, UniProt Q9UBN7); assay: Inhibition of HDAC6 (unknown origin) using Ac-LeuGlyLy-s(Ac)-AMC as substrate preincubated for 10 mins followed by substrate addition and further incubated for 2 hrs by fluorescence microtiter plate reader assay
T1 sequence (Q9UBN7 whole entry): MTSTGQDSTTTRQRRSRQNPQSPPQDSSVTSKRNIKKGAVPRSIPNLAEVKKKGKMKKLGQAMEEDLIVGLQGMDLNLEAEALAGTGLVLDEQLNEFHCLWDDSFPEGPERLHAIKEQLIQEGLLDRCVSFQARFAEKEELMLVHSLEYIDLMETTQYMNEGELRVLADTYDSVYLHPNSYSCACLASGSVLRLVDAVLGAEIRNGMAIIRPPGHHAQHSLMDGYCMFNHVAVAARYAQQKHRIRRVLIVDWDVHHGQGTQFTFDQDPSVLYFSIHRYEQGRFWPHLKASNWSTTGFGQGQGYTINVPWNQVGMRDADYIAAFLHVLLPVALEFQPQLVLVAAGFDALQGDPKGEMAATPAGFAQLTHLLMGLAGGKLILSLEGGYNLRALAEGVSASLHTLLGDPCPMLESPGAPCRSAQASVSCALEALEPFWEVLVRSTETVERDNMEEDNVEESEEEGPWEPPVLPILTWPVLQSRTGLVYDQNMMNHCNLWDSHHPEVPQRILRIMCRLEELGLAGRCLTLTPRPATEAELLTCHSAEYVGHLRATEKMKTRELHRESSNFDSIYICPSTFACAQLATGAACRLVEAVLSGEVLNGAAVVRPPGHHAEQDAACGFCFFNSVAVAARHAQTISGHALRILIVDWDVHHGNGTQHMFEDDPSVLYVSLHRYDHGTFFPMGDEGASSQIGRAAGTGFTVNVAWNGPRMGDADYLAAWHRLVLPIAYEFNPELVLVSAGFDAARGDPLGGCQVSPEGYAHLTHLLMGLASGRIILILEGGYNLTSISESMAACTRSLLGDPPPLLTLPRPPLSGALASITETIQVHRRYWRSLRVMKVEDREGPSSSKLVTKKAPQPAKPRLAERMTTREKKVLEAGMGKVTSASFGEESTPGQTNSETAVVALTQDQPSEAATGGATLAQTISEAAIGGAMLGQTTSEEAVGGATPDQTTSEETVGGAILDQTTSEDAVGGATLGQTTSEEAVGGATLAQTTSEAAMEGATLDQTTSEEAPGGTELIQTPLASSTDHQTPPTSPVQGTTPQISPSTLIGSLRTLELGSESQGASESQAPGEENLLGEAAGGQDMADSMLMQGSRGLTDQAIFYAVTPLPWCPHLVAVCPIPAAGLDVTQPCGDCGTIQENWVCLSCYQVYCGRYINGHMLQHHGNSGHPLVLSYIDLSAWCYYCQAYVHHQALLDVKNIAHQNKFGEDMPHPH

HL-60 [4] = assay: Induction of apoptosis in human HL-60 cells assessed as viable cells at 3 uM after 48 hrs by Annexin V-FITC/propidium iodide staining based flow cytometric analysis (reference value: 93.4%); assay type: functional; conditions: read-out: Activity
How it was run: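 HL-60 cells (1 × 10^6/well) exposed 48 h to compound dilutions, collected, PBS-washed, resuspended in Annexin V-FITC binding buffer, stained with propidium iodide and Annexin V-FITC for 15 min, then analysed by flow cytometry.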

KG-1 = assay: Antiproliferative activity against human KG-1 cells assessed as inhibition of cell proliferation after 48 hrs by MTT assay; assay type: functional, cell-based; conditions: KG-1, 48 h
How it was run: (§2)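 Leukemia/myeloma lines grown in RPMI1640 with 10% FBS at 37 °C, 5% CO2; seeded at 3500–4000 cells/well, cultured overnight, then exposed to serial dilutions for 48 h.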

HL-60 [5] = assay: Antiproliferative activity against human HL-60 cells assessed as inhibition of cell proliferation after 48 hrs by MTT assay; assay type: functional, cell-based; conditions: HL-60, 48 h; how it was run: as §2
Homo sapiens [6] = organism: Homo sapiens; assay: Selectivity ratio of IC50 for HDAC1 (unknown origin) to IC50 for HDAC6 (unknown origin)
HL-60 [7] = assay: Induction of apoptosis in human HL-60 cells at 3 uM measured after 48 hrs by TUNEL staining based fluorescence microscopy; assay type: functional, cell-based
How it was run: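 HL-60 cells (1 × 10^6/well) given 3 µM compound or vehicle (0.2% DMSO) for 48 h; washed in cold PBS, fixed in paraformaldehyde 30 min, permeabilised with 0.5% Triton X-100 for 5 min, labelled 60 min with FITC-12-dUTP plus terminal deoxynucleotidyl transferase, washed twice, green fluorescence imaged by microscopy.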

Homo sapiens [8] = organism: Homo sapiens; assay: Selectivity ratio of IC50 for HDAC8 (unknown origin) to IC50 for HDAC6 (unknown origin)
Jurkat = assay: Antiproliferative activity against human Jurkat cells assessed as inhibition of cell proliferation after 48 hrs by MTT assay; assay type: functional, cell-based; how it was run: as §2

Sequence of Histone deacetylase 2 (Q92769 whole entry): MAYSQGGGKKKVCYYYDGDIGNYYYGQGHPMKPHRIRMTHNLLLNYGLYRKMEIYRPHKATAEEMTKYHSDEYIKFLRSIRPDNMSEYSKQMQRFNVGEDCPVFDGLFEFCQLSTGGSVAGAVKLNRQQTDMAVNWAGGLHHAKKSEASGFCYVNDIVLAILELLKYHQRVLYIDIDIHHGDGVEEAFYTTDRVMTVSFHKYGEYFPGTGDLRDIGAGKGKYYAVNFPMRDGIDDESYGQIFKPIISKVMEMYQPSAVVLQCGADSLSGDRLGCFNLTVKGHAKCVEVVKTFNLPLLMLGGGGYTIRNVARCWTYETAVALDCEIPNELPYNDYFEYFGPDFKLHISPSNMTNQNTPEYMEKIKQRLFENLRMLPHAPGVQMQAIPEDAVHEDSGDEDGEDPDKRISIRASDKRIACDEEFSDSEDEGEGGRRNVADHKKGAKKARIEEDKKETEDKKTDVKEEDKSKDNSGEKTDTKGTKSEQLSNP

- IC50 (Histone deacetylase 2): 12.3 µM
- Stabilty [2]: Stable
- IC50 [3]: 0.0021 µM
- IC50 (HL-60 [5]): 3.23 µM
- Ratio IC50 (Homo sapiens [6]): 5540
- Ratio IC50 (Homo sapiens [8]): 1640
- IC50 (Jurkat): 9.29 µM
SMILES: O=C(NO)c1ccc(CN2C(=O)C(Cc3ccccc3)N(Cc3cccnc3)C2=O)cc1 (racemic)
- IC50 [1]: 68.2 µM
- IC50 (HUVEC): 83.1 µM
- viability at 3 µM (HL-60 [4]): 79.4%
- IC50 (KG-1): 7.04 µM
- Activity (HL-60 [7]): Active
